Test results from ChEMBL document CHEMBL1128230, “5'-[4-(Pivaloyloxy)-1,3,2-dioxaphosphorinan-2-yl]-2'-deoxy-5-fluorouridine: a membrane-permeating prodrug of 5-fluoro-2'-deoxyuridylic acid (FdUMP)” (J Med Chem, 1995).

Columns and labels:
Mus musculus [1] = assay: Percentage increase in life span of treated mice implanted intraperitoneally with P-388 leukemia sensitive cells compared with controls for a dose of 100 mg/kg.; format: functional; settings: P388, ip, route intraperitoneal
Method in brief: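 Male BDF1 mice (six per group, about 22 g) inoculated ip with 1 × 10^6 P-388/0 leukemia cells on day 0. Drugs given ip daily for 5 consecutive days starting 24 h after implantation, in 0.9% saline or Emulphor 620 vehicle. Animals followed until death. %ILS = (T/C − 1) × 100 from median survival of treated versus saline-treated controls.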

Mus musculus [2] = assay: Median survival time of […] implanted intraperitoneally with P-388 leukemia sensitive cells for a dose of 100 mg/kg.; format: functional; settings: route intraperitoneal
Mus musculus [3] = assay: Percentage increase in life span of treated mice implanted intraperitoneally with P-388 leukemia resistant cells compared with controls for a dose of 100 mg/kg.; format: functional; settings: P388, ip, route intraperitoneal
Method in brief: (§1)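 Male BDF1 mice (six per group, average 22 g) inoculated ip with 1 × 10^6 P-388 cells, wild-type or FU-resistant subline, on day 0. Drugs given ip daily for 5 consecutive days starting 24 h after implantation, in 0.9% saline or Emulphor 620 vehicle; followed until death. Median survival of treated (T) vs saline controls (C); % ILS = (T/C − 1) × 100; body weight change recorded.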

Mus musculus [4] = assay: Median survival time of […] implanted intraperitoneally with P-388 leukemia resistant cells for a dose of 100 mg/kg.; format: functional; settings: route intraperitoneal
Mus musculus [5] = assay: Average percentage weight change on day 5 in mice implanted intraperitoneally with P-388 leukemia sensitive cells for a dose of 100 mg/kg.; format: functional; settings: route intraperitoneal
Method in brief: (§2)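 Male BDF1 mice, six per group, average weight 22 g; 1 × 10^6 P-388 cells (FU-sensitive P-388/0 or FU-resistant P-388/FU) inoculated ip on day 0. Dosing ip daily for 5 consecutive days starting 24 h after implantation. Saline vehicle for FU and FUdR; Emulphor 620 formulation for the prodrug. Followed until death. % ILS = (T/C − 1) × 100 from median survival versus saline-treated controls.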

Mus musculus [6] = assay: Average percentage weight change on day 5 in mice implanted intraperitoneally with P-388 leukemia resistant cells for a dose of 100 mg/kg.; format: functional; settings: route intraperitoneal; method in brief: as §2
Mus musculus [7] = assay: Percentage increase in life span of treated mice implanted intraperitoneally with P-388 leukemia sensitive cells compared with controls at a dose of 100 mg/kg.; format: functional; settings: P388, ip, route intraperitoneal; method in brief: as §1
Mus musculus [8] = assay: Percentage increase in life span of treated mice implanted intraperitoneally with P-388 leukemia sensitive cells compared with controls at a dose of 150 mg/kg.; format: functional; settings: P388, ip, route intraperitoneal; method in brief: as §1
Mus musculus [9] = assay: Percentage increase in life span of treated mice implanted intraperitoneally with P-388 leukemia sensitive cells compared with controls at a dose of 67 mg/kg.; format: functional; settings: P388, ip, route intraperitoneal; method in brief: as §1
Mus musculus [10] = assay: Median survival time of […] implanted intraperitoneally with P-388 leukemia sensitive cells at a dose of 100 mg/kg.; format: functional; settings: route intraperitoneal
Mus musculus [11] = assay: Median survival time of 15 mice implanted intraperitoneally with P-388 leukemia sensitive cells at a dose of 150 mg/kg.; format: functional; settings: route intraperitoneal
Mus musculus [12] = assay: Median survival time of 15 mice implanted intraperitoneally with P-388 leukemia sensitive cells at a dose of 67 mg/kg.; format: functional; settings: route intraperitoneal
Mus musculus [13] = assay: Percentage increase in life span of treated mice implanted intraperitoneally with P-388 leukemia resistant cells compared with controls at a dose of 100 mg/kg.; format: functional; settings: P388, ip, route intraperitoneal; method in brief: as §1
Mus musculus [14] = assay: Percentage increase in life span of treated mice implanted intraperitoneally with P-388 leukemia resistant cells compared with controls at a dose of 150 mg/kg.; format: functional; settings: P388, ip, route intraperitoneal; method in brief: as §1
Mus musculus [15] = assay: Median survival time of […] implanted intraperitoneally with P-388 leukemia resistant cells at a dose of 100 mg/kg.; format: functional; settings: route intraperitoneal
Mus musculus [16] = assay: Median survival time of […] implanted intraperitoneally with P-388 leukemia resistant cells at a dose of 150 mg/kg.; format: functional; settings: route intraperitoneal
Mus musculus [17] = assay: Median survival time of […] implanted intraperitoneally with P-388 leukemia resistant cells at a dose of 67 mg/kg.; format: functional; settings: route intraperitoneal
Mus musculus [18] = assay: Average percentage weight change on day 5 in mice implanted intraperitoneally with P-388 leukemia sensitive cells at a dose of 150 mg/kg.; format: functional; settings: route intraperitoneal; method in brief: as §2
Mus musculus [19] = assay: Average percentage weight change on day 5 in mice implanted intraperitoneally with P-388 leukemia sensitive cells at a dose of 67 mg/kg.; format: functional; settings: route intraperitoneal; method in brief: as §2
Mus musculus [20] = assay: Average percentage weight change on day 5 in mice implanted intraperitoneally with P-388 leukemia resistant cells at a dose of 100 mg/kg.; format: functional; settings: route intraperitoneal; method in brief: as §2
Mus musculus [21] = assay: Average percentage weight change on day 5 in mice implanted intraperitoneally with P-388 leukemia resistant cells at a dose of 150 mg/kg.; format: functional; settings: route intraperitoneal; method in brief: as §2
Mus musculus [22] = assay: Average percentage weight change on day 5 in mice implanted intraperitoneally with P-388 leukemia resistant cells at a dose of 67 mg/kg.; format: functional; settings: route intraperitoneal; method in brief: as §2
Mus musculus [23] = assay: Average percentage weight change on day 5 in mice implanted intraperitoneally with P-388 leukemia sensitive cells at a dose of 100 mg/kg at a dose of 100 mg/kg.; format: functional; method in brief: as §2
Mus musculus [24] = assay: Percentage increase in life span of treated mice implanted intraperitoneally with P-388 leukemia resistant cells compared with controls at a dose of 67 mg/kg.; format: functional; settings: P388, ip, route intraperitoneal; method in brief: as §1
CHO = assay: Growth inhibitory activity against CHO cells in culture.; format: functional, cell-based; settings: Cricetulus griseus
Method in brief: (§3)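 CHO cells and FU-resistant CHO subline plated at about 200 cells per 35-mm dish and cloned with drug at 0, 0.5, 1.5, 5, 10, 50 and 100 µM for 7 days at 37 °C in humidified CO2. Clones fixed in 10% formaldehyde and stained with 0.1% crystal violet. Minimum inhibitory concentration is the lowest concentration giving colonies of fewer than 50 cells.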

CHO-FU = assay: Growth inhibitory activity against CHO/FU cells in culture.; format: functional, cell-based; settings: Cricetulus griseus; method in brief: as §3
Mus musculus [25] = assay: Percentage increase in life span of treated mice implanted intraperitoneally with P-388 leukemia sensitive cells compared with controls at a dose of 20 mg/kg.; format: functional; settings: P388, ip, route intraperitoneal; method in brief: as §1
Mus musculus [26] = assay: Percentage increase in life span of treated mice implanted intraperitoneally with P-388 leukemia sensitive cells compared with controls at a dose of 30 mg/kg.; format: functional; settings: P388, ip, route intraperitoneal; method in brief: as §1
Mus musculus [27] = assay: Median survival time of 15 mice implanted intraperitoneally with P-388 leukemia sensitive cells at a dose of 20 mg/kg.; format: functional; settings: route intraperitoneal
Mus musculus [28] = assay: Median survival time of 15 mice implanted intraperitoneally with P-388 leukemia sensitive cells at a dose of 30 mg/kg.; format: functional; settings: route intraperitoneal; method in brief: as §1
Mus musculus [29] = assay: Percentage increase in life span of treated mice implanted intraperitoneally with P-388 leukemia resistant cells compared with controls at a dose of 20 mg/kg.; format: functional; settings: P388, ip, route intraperitoneal; method in brief: as §1
Mus musculus [30] = assay: Percentage increase in life span of treated mice implanted intraperitoneally with P-388 leukemia resistant cells compared with controls at a dose of 30 mg/kg.; format: functional; settings: P388, ip, route intraperitoneal; method in brief: as §1
Mus musculus [31] = assay: Percentage increase in life span of treated mice implanted intraperitoneally with P-388 leukemia resistant cells compared with controls at a dose of 40 mg/kg.; format: functional; settings: P388, ip, route intraperitoneal; method in brief: as §1
Mus musculus [32] = assay: Median survival time of 15 mice implanted intraperitoneally with P-388 leukemia resistant cells at a dose of 20 mg/kg.; format: functional; settings: route intraperitoneal
Mus musculus [33] = assay: Median survival time of 15 mice implanted intraperitoneally with P-388 leukemia resistant cells at a dose of 30 mg/kg.; format: functional; settings: route intraperitoneal
Mus musculus [34] = assay: Median survival time of 15 mice implanted intraperitoneally with P-388 leukemia resistant cells at a dose of 40 mg/kg.; format: functional; settings: route intraperitoneal
Mus musculus [35] = assay: Average percentage weight change on day 5 in mice implanted intraperitoneally with P-388 leukemia sensitive cells at a dose of 20 mg/kg.; format: functional; settings: route intraperitoneal; method in brief: as §1
Mus musculus [36] = assay: Average percentage weight change on day 5 in mice implanted intraperitoneally with P-388 leukemia sensitive cells at a dose of 30 mg/kg.; format: functional; settings: route intraperitoneal; method in brief: as §1
Mus musculus [37] = assay: Average percentage weight change on day 5 in mice implanted intraperitoneally with P-388 leukemia resistant cells at a dose of 20 mg/kg.; format: functional; settings: route intraperitoneal; method in brief: as §1
Mus musculus [38] = assay: Average percentage weight change on day 5 in mice implanted intraperitoneally with P-388 leukemia resistant cells at a dose of 30 mg/kg.; format: functional; settings: route intraperitoneal; method in brief: as §1
Mus musculus [39] = assay: Average percentage weight change on day 5 in mice implanted intraperitoneally with P-388 leukemia resistant cells at a dose of 40 mg/kg.; format: functional; settings: route intraperitoneal; method in brief: as §1

## O=S(=O)([O-])CCS.[Na+] [MESNA]
Mus musculus [1]
  ILS at 100 mg/kg: 0%
Mus musculus [2]
  MST: 11 days
Mus musculus [3]
  ILS at 100 mg/kg: 0%
Mus musculus [4]
  MST: 11 days
Mus musculus [5]
  Weight change: 10%
Mus musculus [6]
  Weight change: 12%

## O=c1[nH]c(=O)n([C@H]2C[C@H](O)[C@@H](CO)O2)cc1F [FLOXURIDINE]
Mus musculus [7]
  ILS at 100 mg/kg: 73%
Mus musculus [8]
  ILS at 150 mg/kg: 82%
Mus musculus [9]
  ILS at 67 mg/kg: 45%
Mus musculus [10]
  MST: 19 days
Mus musculus [11]
  MST: 20 days
Mus musculus [12]
  MST: 16 days
Mus musculus [13]
  ILS at 100 mg/kg: 18%
Mus musculus [14]
  ILS at 150 mg/kg: 18%
Mus musculus [15]
  MST: 13 days
Mus musculus [16]
  MST: 13 days
Mus musculus [17]
  MST: 12 days
Mus musculus [18]
  Weight change: -5%
Mus musculus [19]
  Weight change: -2%
Mus musculus [20]
  Weight change: -10%
Mus musculus [21]
  Weight change: -10%
Mus musculus [22]
  Weight change: -6%
Mus musculus [23]
  Weight change: -4%
Mus musculus [24]
  ILS at 67 mg/kg: 9%

## C=CC=O [ACROLEIN]
CHO
  IC50: 50 µM
CHO-FU
  IC50: 50 µM

## O=c1[nH]cc(F)c(=O)[nH]1 [FLUOROURACIL]
CHO
  IC50: 5 µM
CHO-FU
  IC50: 100 µM
Mus musculus [25]
  ILS at 20 mg/kg: 45%
Mus musculus [26]
  ILS at 30 mg/kg: 55%
Mus musculus [27]
  MST: 16 days
Mus musculus [28]
  MST: 17 days
Mus musculus [29]
  ILS at 20 mg/kg: -9%
Mus musculus [30]
  ILS at 30 mg/kg: -18%
Mus musculus [31]
  ILS at 40 mg/kg: -18%
Mus musculus [32]
  MST: 10 days
Mus musculus [33]
  MST: 9 days
Mus musculus [34]
  MST: 9 days
Mus musculus [35]
  Weight change: -5%
Mus musculus [36]
  Weight change: -15%
Mus musculus [37]
  Weight change: -6%
Mus musculus [38]
  Weight change: -15%
Mus musculus [39]
  Weight change: -18%
